Reference: ChEMBL document CHEMBL1135780, “6-Chloro-3-alkylamino-4H-thieno[3,2-e]-1,2,4-thiadiazine 1,1-dioxide derivatives potently and selectively activate ATP sensitive potassium channels of pancreatic beta-cells” (J Med Chem, 2002)

What was measured:
Beta-TC6 [1] = experiment: Ability to inhibit the release of insulin from the mouse beta-TC6 cell line; assay type: functional, cell-based
Outline: (§1)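 βTC6 cells, 5 × 10⁴/well, grown 3 days in DMEM + 10% FCS, 11 mM glucose, 20 mM Hepes. Washed twice in NN buffer with 0.1% BSA, preincubated 60 min, then 3 h with 22 mM glucose, 0.1 mM IBMX and serial compound dilutions. Insulin in supernatant measured by in-house ELISA (guinea pig anti-insulin, rat insulin standard). Reference compound as positive control.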

Beta-TC6 [2] = experiment: Maximum inhibition of glucose stimulated insulin release from mouse beta-TC6 cells at 10 uM in vitro.; assay type: functional
[3] = Changes in potassium fluxes assessed in the glucose responsive insulin-producing murine cell line beta-TC3; assay type: functional, cell-based, Mus musculus
Outline: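 βTC3 membrane potential read as DiBAC4(3) fluorescence at 0.01, 0.1, 1, 10 and 100 µM, four wells each. Signal normalized to each well's initial value and expressed as fractional fluorescence change over 45 min incubation. EC50 from four-parameter nonlinear fit; mean ± SEM of at least three independent experiments.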

Rattus norvegicus [4] = species on record: Rattus norvegicus; experiment: Ability to relax phenylephrine-contracted rat aorta rings; assay type: functional
Rattus norvegicus [5] = species on record: Rattus norvegicus; experiment: Effective concentration required for relaxation of rat aorta rings; assay type: functional
Rattus norvegicus [6] = species on record: Rattus norvegicus; experiment: Effective concentration required for relaxation of the rat aorta rings; assay type: functional
[7] = (§2) LogD for water and octanol distribution coefficient at pH 7.4; assay type: physicochemical
Outline: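 Octanol/water distribution measured by potentiometric titration, pH 10.5 to 2.0. Three titrations on one sample, with 1.00 mL then 10.00 mL octanol added before the second and third. Aqueous pKa used in refinement; combined multiset gives LogD at pH 7.4.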

[8] = Partition coefficient (logP); assay type: physicochemical; conditions: octanol/water
[9] = Compound was evaluated for physiochemical property pKa; assay type: physicochemical
Outline: (§3)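 Potentiometric titration from pH 2 to 10.5 in 80% MeOH cosolvent. Three titrations on the same sample, with 0.15 M KCl added before the second. psKa values extrapolated to 0% cosolvent by Yasuda–Shedlovsky.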

[10] = Oral bioavailability in rat (Sprague-Dawley); assay type: ADME, organism-based; conditions: Sprague-Dawley, in vivo
Outline: (§4)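 Cassette dosing, two compounds per cassette, in Sprague–Dawley rats of about 180 g, n = 2. iv doses 0.5 or 0.89 mg/kg; oral doses 1.89 or 2.0 mg/kg. Vehicle 0.1 M potassium phosphate pH 8.0, or PEG 300 based. Heart-puncture sampling, one rat per point. Plasma levels by LC/MS/MS; noncompartmental analysis.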

Rattus norvegicus [11] = species on record: Rattus norvegicus; experiment: Vasodilation effects on Wistar rat mesenteric arteries precontracted with phenylephrine; assay type: functional
Beta-TC6 [12] = experiment: Percentage insulin release in vitro in beta-TC6 cells; assay type: functional; conditions: Mus musculus; outline: as §1
[13] = Acid dissociation constant was determined; assay type: ADME; outline: as §3
Rattus norvegicus [14] = species on record: Rattus norvegicus; experiment: Maximum change in MAP in rat; assay type: functional
Outline: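 Anaesthetized male Sprague–Dawley rats given 3 mg/kg iv bolus (0.3 mg/kg for one compound) in 0.15% NaOH/saline via jugular cannula. Maximal percent change in mean arterial pressure over 5 min after dosing; mean ± SEM, 2–4 animals.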

[15] = biological target: T1, Sulfonylurea receptor 1, Kir6.2 (Homo sapiens, UniProt Q09428+Q14654); experiment: Inhibition of [3H]glibenclamide binding to HEK293 cells co-expressing human Sulfonylurea receptor SUR1 and Inward rectifier K+ channel Kir6.2 at low affinity state with 2 mM MgATP; assay type: cell-based
T1 sequence (Q14654 whole entry): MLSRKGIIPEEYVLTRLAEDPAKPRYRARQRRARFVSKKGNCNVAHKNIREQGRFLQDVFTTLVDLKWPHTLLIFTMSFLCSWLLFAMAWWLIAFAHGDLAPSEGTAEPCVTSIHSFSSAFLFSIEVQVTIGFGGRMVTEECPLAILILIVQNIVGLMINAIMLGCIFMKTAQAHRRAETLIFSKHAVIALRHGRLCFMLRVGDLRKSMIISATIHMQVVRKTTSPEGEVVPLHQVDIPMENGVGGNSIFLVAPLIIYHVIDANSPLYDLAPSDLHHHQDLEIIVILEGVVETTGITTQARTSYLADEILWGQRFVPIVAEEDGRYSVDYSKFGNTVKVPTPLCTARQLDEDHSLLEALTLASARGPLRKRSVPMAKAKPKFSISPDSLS
T1 sequence (Q09428 whole entry): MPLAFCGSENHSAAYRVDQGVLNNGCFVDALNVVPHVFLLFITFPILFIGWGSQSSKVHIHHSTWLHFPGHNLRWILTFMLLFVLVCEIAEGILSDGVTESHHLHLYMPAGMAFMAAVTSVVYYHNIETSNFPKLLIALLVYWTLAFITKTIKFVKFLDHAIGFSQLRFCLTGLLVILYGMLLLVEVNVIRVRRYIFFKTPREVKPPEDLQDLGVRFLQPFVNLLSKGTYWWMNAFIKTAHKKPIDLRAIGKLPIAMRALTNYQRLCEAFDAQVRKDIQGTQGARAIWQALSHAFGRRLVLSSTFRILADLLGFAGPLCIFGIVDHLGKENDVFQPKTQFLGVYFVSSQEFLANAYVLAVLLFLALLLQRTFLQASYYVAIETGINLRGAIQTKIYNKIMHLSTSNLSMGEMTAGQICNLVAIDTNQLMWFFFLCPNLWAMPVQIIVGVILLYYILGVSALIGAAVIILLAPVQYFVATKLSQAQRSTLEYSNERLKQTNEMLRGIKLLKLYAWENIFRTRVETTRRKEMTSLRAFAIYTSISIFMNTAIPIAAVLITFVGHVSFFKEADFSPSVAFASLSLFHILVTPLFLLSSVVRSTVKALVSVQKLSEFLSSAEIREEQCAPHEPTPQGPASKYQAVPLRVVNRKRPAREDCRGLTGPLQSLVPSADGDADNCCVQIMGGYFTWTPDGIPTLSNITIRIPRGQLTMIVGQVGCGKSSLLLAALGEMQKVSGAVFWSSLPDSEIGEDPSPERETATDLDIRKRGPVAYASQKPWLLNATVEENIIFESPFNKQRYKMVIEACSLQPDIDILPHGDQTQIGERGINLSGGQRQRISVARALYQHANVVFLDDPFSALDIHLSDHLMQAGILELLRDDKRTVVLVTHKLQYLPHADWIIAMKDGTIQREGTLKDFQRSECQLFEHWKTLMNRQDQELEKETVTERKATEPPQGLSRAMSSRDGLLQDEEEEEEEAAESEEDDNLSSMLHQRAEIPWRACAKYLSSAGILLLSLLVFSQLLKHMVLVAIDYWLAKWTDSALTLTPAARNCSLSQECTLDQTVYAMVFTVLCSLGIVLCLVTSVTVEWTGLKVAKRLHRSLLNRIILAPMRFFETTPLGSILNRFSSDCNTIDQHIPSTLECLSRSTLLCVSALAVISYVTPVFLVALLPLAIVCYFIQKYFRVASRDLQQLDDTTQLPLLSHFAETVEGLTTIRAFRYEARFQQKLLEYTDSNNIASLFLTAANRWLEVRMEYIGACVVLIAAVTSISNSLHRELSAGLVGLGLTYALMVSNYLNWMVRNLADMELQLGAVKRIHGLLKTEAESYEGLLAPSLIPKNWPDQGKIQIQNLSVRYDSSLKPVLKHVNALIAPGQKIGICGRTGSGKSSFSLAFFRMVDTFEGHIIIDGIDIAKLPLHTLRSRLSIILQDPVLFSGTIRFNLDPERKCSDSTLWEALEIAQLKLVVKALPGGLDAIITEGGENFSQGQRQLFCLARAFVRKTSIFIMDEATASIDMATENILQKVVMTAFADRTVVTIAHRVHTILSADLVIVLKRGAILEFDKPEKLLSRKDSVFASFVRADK

Rattus norvegicus [16] = species on record: Rattus norvegicus; experiment: Reduction in plasma insulin in 30 min post-injection in rat; assay type: functional; parameters: concentration or dose not given beside the values
Outline: (§5)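 Postprandial male Sprague–Dawley rats, 280–320 g, under Hypnorm/Dormicum at 37 °C. 3 mg/kg iv bolus over 20 s via jugular cannula (0.3 mg/kg for one compound), dissolved in 0.15% NaOH and saline. Blood taken every 5–10 min from 15 min pre- to 30 min postinjection. Plasma insulin by ELISA, as % reduction from pre-dose level. 2–4 animals.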

[17] = biological target: T1, Sulfonylurea receptor 1, Kir6.2; experiment: Inhibition of [3H]glibenclamide binding to HEK293 cells co-expressing human Sulfonylurea receptor SUR1 and Inward rectifier K+ channel Kir6.2 without ATP; assay type: cell-based
Rattus norvegicus [18] = species on record: Rattus norvegicus; experiment: Maximum reduction in plasma insulin in rat; assay type: functional; outline: as §5
[19] = Half life after oral administration to Sprague-Dawley rats; assay type: ADME, organism-based; conditions: rat, in vivo; outline: as §4
Rattus norvegicus [20] = species on record: Rattus norvegicus; experiment: Inhibition of glucose-stimulated insulin release from Wistar rat islets; assay type: functional
Outline: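 Isolated rat islets held overnight in RPMI, 10% FCS, 11 mM glucose, then 10 islets/well overnight in DMEM, 10% FCS, 3 mM glucose. Run like the βTC6 assay (60 min NN buffer preincubation, 3 h with 22 mM glucose and serial dilutions) without IBMX. Insulin by in-house ELISA.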

[21] = as §2; assay type: physicochemical; remark: listed apart in the source
Outline: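 Three titrations on one sample, with 1.00 mL then 10.00 mL octanol added before the second and third. Aqueous pKa used in refinement; combined multiset gives LogD at pH 7.4.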

[22] = biological target: T1, Sulfonylurea receptor 1, Kir6.2; experiment: Inhibition of [3H]glibenclamide binding to HEK293 cells co-expressing human Sulfonylurea receptor SUR1 and Inward rectifier K+ channel Kir6.2 at high affinity state with 2 mM MgATP; assay type: cell-based

SMILES | IC50 (Beta-TC6 [1]) | EC50 [3] | EC50 (Rattus norvegicus [4]) | Emax at 10 µM (Beta-TC6 [2]) | other results
O=S1(=O)NC(NC2CC2)=Nc2cc(Cl)sc21 | 7.38 µM | > 30 µM | 28.2 µM | 37% | 
CC(C)CCCC(C)NC1=NS(=O)(=O)c2sc(Cl)cc2N1 (racemic) | 4.89 µM | 2 µM | 25.2 µM | 72% | 
CCCCNC1=NS(=O)(=O)c2sc(Cl)cc2N1 | 1.39 µM | 0.6 µM | 13.4 µM | 66% | EC50 (Rattus norvegicus [6]): 13.4 µM
CCC(C)CNC1=NS(=O)(=O)c2sc(Cl)cc2N1 (racemic) | 0.15 µM | 20 µM | 20.5 µM | 48% | logD [7]: 3.14; logP [8]: 3.17; pKa [9]: 8.29
CC1(NC2=NS(=O)(=O)c3sc(Cl)cc3N2)CCCC1 | 0.07 µM | 0.08 µM | 6.2 µM | 79% | 
O=S1(=O)NC(NC2CCCCC2)=Nc2cc(Cl)sc21 | 25.6 µM | 8 µM | 6.8 µM | 40% | 
CC(C)(C)NC1=NS(=O)(=O)c2sc(Cl)cc2N1 | 0.17 µM | 0.4 µM | 169 µM |  | EC50 (Rattus norvegicus [11]): 60.6 µM; Emax (Beta-TC6 [12]): 77%; Change (Rattus norvegicus [14]): -36%; IC50 [15]: 393 µM; Reduction (Rattus norvegicus [16]): 71%; IC50 [17]: 1350 µM; Reduction (Rattus norvegicus [18]): 85%; IC50 (Rattus norvegicus [20]): 0.06 µM; IC50 [22]: 0.23 µM

Further lines, with some results ahead:

IC50 (Beta-TC6 [1]) | EC50 [3] | EC50 (Rattus norvegicus [4]) | SMILES | Emax at 10 µM (Beta-TC6 [2]) | other results
5.33 µM | 1 µM | 1.4 µM | CC1(NC2=NS(=O)(=O)c3sc(Cl)cc3N2)CCCCC1 | 62% | 
7.1 µM | 0.2 µM | 0.15 µM | CCCCCCNC1=NS(=O)(=O)c2sc(Cl)cc2N1 | 67% | EC50 (Rattus norvegicus [5]): 0.15 µM
0.24 µM | > 100 µM | 8 µM | CCC(CC)CNC1=NS(=O)(=O)c2sc(Cl)cc2N1 | 38% | 
0.02 µM | 0.1 µM | 3.3 µM | CCC1(NC2=NS(=O)(=O)c3sc(Cl)cc3N2)CCC1 | 81% | 
0.23 µM | 0.6 µM | 266 µM | CC(C)NC1=NS(=O)(=O)c2sc(Cl)cc2N1 |  | bioavailability [10]: 65%; EC50 (Rattus norvegicus [11]): 6.2 µM; Emax (Beta-TC6 [12]): 85%; pKa [13]: 8.35; logP [8]: 1.84; Change (Rattus norvegicus [14]): -19%; IC50 [15]: 187 µM; Reduction (Rattus norvegicus [16]): 96%; IC50 [17]: 554 µM; Reduction (Rattus norvegicus [18]): 96%; half-life [19]: 2.73 h; IC50 (Rattus norvegicus [20]): 0.18 µM; logD [21]: 1.63; IC50 [22]: 0.34 µM
1.5 µM | 0.5 µM | 176 µM | CCCCCCCCNC1=NS(=O)(=O)c2sc(Cl)cc2N1 | 76% | 
0.56 µM | 14 µM | > 300 µM | CC(C)[C@H](C)NC1=NS(=O)(=O)c2sc(Cl)cc2N1 | 80% | 
0.17 µM |  | 34.8 µM | CC(C)C(C)NC1=NS(=O)(=O)c2sc(Cl)cc2N1 (racemic) | 79% | 
